Source: ChEMBL document CHEMBL1154727, “Cytotoxic activity of 3-(5-phenyl-3H-[1,2,4]dithiazol-3-yl)chromen-4-ones and 4-oxo-4H-chromene-3-carbothioic acid N-phenylamides” (Eur J Med Chem, 2010)

What was measured:
[1] = tested on: HEp-2; assay: Growth inhibition of human Hep2 cells at 1 uM after 48 hrs by sulforhodamine B assay; assay type: functional; details: HEp-2, 48 h, read-out: GI
Procedure, shortened: (§1)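 Cells grown in RPMI-1640 with 10% FBS and antibiotics, plated at 1 × 10^4 cells/well for 24 h at 37 °C, 5% CO2. Agents diluted in gentamycin-containing medium, then added in quadruplicate for 48 h. Cells fixed with cold TCA at 4 °C for 1 h, stained with 0.4% SRB, and dye dissolved in 10 mM Tris pH 10.5; absorbance read at 540 nm.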

[2] = tested on: A549; assay: Growth inhibition of human A549 cells at 1 uM after 48 hrs by sulforhodamine B assay; assay type: functional; details: A549, 48 h, read-out: GI; procedure, shortened: as §1
[3] = tested on: IMR-32; assay: Growth inhibition of human IMR32 cells at 1 uM after 48 hrs by sulforhodamine B assay; assay type: functional; details: IMR-32, 48 h, read-out: GI; procedure, shortened: as §1
[4] = tested on: IMR-32; assay: Growth inhibition of human IMR32 cells after 48 hrs by sulforhodamine B assay; assay type: functional, cell-based; details: IMR-32, 48 h
Procedure, shortened: (§2)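 Cells kept in RPMI-1640 with 10% FBS, penicillin and streptomycin; trypan blue viability check beforehand. Seeded at 1 × 10^4 cells/well, 24 h at 37 °C, 5% CO2, then treated in quadruplicate for 48 h. Compounds diluted in medium with 50 µg/ml gentamycin; single test level 100 µM. TCA fixation at 4 °C for 1 h, SRB stain, Tris pH 10.5 solubilization, OD 540 nm. IC50 taken as the mean from dose-response curves.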

[5] = tested on: IMR-32; assay: Growth inhibition of human IMR32 cells at 100 uM after 48 hrs by sulforhodamine B assay; assay type: functional; details: IMR-32, 48 h, read-out: GI; procedure, shortened: as §2
[6] = tested on: COLO 205; assay: Growth inhibition of human COLO205 cells after 48 hrs by sulforhodamine B assay; assay type: functional, cell-based; details: COLO 205, 48 h; procedure, shortened: as §2
[7] = tested on: HEp-2; assay: Growth inhibition of human Hep2 cells after 48 hrs by sulforhodamine B assay; assay type: functional, cell-based; details: HEp-2, 48 h; procedure, shortened: as §2
[8] = tested on: OVCAR-5 (human); assay: Growth inhibition of human OVCAR-5 cells after 48 hrs by sulforhodamine B assay; details: OVCAR-5, 48 h
[9] = tested on: PC-3; assay: Growth inhibition of human PC3 cells after 48 hrs by sulforhodamine B assay; assay type: functional, cell-based; details: PC-3, 48 h; procedure, shortened: as §2
[10] = tested on: A549; assay: Growth inhibition of human A549 cells after 48 hrs by sulforhodamine B assay; assay type: functional, cell-based; details: A549, 48 h; procedure, shortened: as §2
[11] = tested on: A549; assay: Growth inhibition of human A549 cells at 100 uM after 48 hrs by sulforhodamine B assay; assay type: functional; details: A549, 48 h, read-out: GI; procedure, shortened: as §2
[12] = tested on: COLO 205; assay: Growth inhibition of human COLO205 cells at 100 uM after 48 hrs by sulforhodamine B assay; assay type: functional; details: COLO 205, 48 h, read-out: GI; procedure, shortened: as §2
[13] = tested on: PC-3; assay: Growth inhibition of human PC3 cells at 100 uM after 48 hrs by sulforhodamine B assay; assay type: functional; details: PC-3, 48 h, read-out: GI; procedure, shortened: as §2
[14] = tested on: OVCAR-5 (human); assay: Growth inhibition of human OVCAR-5 cells at 100 uM after 48 hrs by sulforhodamine B assay; details: OVCAR-5, 48 h, read-out: GI
[15] = tested on: HEp-2; assay: Growth inhibition of human Hep2 cells at 100 uM after 48 hrs by sulforhodamine B assay; assay type: functional; details: HEp-2, 48 h, read-out: GI; procedure, shortened: as §2
[16] = tested on: PC-3; assay: Growth inhibition of human PC3 cells at 10 uM after 48 hrs by sulforhodamine B assay; assay type: functional; details: PC-3, 48 h, read-out: GI; procedure, shortened: as §1
[17] = tested on: OVCAR-5 (human); assay: Growth inhibition of human OVCAR-5 cells at 10 uM after 48 hrs by sulforhodamine B assay; details: OVCAR-5, 48 h, read-out: GI
[18] = tested on: COLO 205; assay: Growth inhibition of human COLO205 cells at 10 uM after 48 hrs by sulforhodamine B assay; assay type: functional; details: COLO 205, 48 h, read-out: GI; procedure, shortened: as §1
[19] = tested on: PC-3; assay: Growth inhibition of human PC3 cells at 20 uM after 48 hrs by sulforhodamine B assay; assay type: functional; details: PC-3, 48 h, read-out: GI
Procedure, shortened: (§3)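 Cells kept in RPMI-1640 with 10% FBS, penicillin and streptomycin; viability checked by trypan blue before use. Seeded at 1 × 10^4 cells/well, 24 h at 37 °C in 5% CO2, then compound (diluted in medium with gentamycin) added in quadruplicate for 48 h. Cells fixed with cold 50% TCA at 4 °C for 1 h, stained with 0.4% SRB, dye dissolved in 10 mM Tris pH 10.5, OD read at 540 nm.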

[20] = tested on: OVCAR-3; assay: Growth inhibition of human OVCAR-3 cells at 20 uM after 48 hrs by sulforhodamine B assay; assay type: functional; details: OVCAR-3, 48 h, read-out: GI; procedure, shortened: as §3
[21] = tested on: COLO 205; assay: Growth inhibition of human COLO205 cells at 20 uM after 48 hrs by sulforhodamine B assay; assay type: functional; details: COLO 205, 48 h, read-out: GI; procedure, shortened: as §3
[22] = tested on: IMR-32; assay: Growth inhibition of human IMR32 cells at 10 uM after 48 hrs by sulforhodamine B assay; assay type: functional; details: IMR-32, 48 h, read-out: GI; procedure, shortened: as §1
[23] = tested on: A549; assay: Growth inhibition of human A549 cells at 10 uM after 48 hrs by sulforhodamine B assay; assay type: functional; details: A549, 48 h, read-out: GI; procedure, shortened: as §1
[24] = tested on: HEp-2; assay: Growth inhibition of human Hep2 cells at 10 uM after 48 hrs by sulforhodamine B assay; assay type: functional; details: HEp-2, 48 h, read-out: GI; procedure, shortened: as §1

Row | Structure (SMILES) | IC50 [4] | inhibition of growth at 100 µM [5] | IC50 [6] | IC50 [7] | IC50 [8] | IC50 [9] | IC50 [10] | inhibition of growth at 100 µM [11] | inhibition of growth at 100 µM [12] | inhibition of growth at 100 µM [13] | inhibition of growth at 100 µM [14] | inhibition of growth at 100 µM [15] | further results
1 | COc1cccc2c1C(=O)c1c(O)c3c(c(O)c1C2=O)C[C@@](O)(C(=O)CO)C[C@@H]3O[C@H]1C[C@H](N)[C@H](O)[C@H](C)O1 [DOXORUBICIN] | 1.7 µM | – | – | – | – | – | – | – | – | – | – | – | inhibition of growth at 1 µM [1]: 57%; inhibition of growth at 1 µM [2]: 93%; inhibition of growth at 1 µM [3]: 55%
2 | O=c1c(C(=S)Nc2ccccc2)coc2cc(Cl)ccc12 | 92.7 µM | 56% | > 100 µM | > 100 µM | > 100 µM | 90.8 µM | 63.6 µM | 66% | 38% | 55% | 47% | 41% | –
3 | CO[C@@]12[C@H](COC(N)=O)C3=C(C(=O)C(C)=C(N)C3=O)N1C[C@@H]1N[C@@H]12 [MITOMYCIN] | – | – | – | 1.5 µM | – | 1.5 µM | – | – | – | – | – | – | inhibition of growth at 10 µM [16]: 41%; inhibition of growth at 10 µM [17]: 65%; inhibition of growth at 10 µM [18]: 44%
4 | O=c1c(C2N=C(c3ccccc3)SS2)coc2cc(Cl)c(F)cc12 (stereo not given) | 56.8 µM | 80% | > 100 µM | 97.6 µM | 61.7 µM | 56.9 µM | 93.5 µM | 57% | 45% | 76% | 75% | 52% | –
5 | O=c1c(C(=S)Nc2ccccc2)coc2cc(Cl)c(Cl)cc12 | 89.9 µM | 18% | > 100 µM | > 100 µM | > 100 µM | 95.4 µM | 71.2 µM | 3% | 16% | 16% | 2% | 4% | –
6 | O=c1c(C2N=C(c3ccccc3)SS2)coc2ccc(Cl)cc12 (stereo not given) | 10 µM | 92% | > 100 µM | 74.9 µM | 66.5 µM | 52.7 µM | 71.3 µM | 73% | 12% | 62% | 71% | 69% | –
7 | O=c1c(C(=S)Nc2ccccc2)coc2ccc(F)cc12 | 89.8 µM | 59% | > 100 µM | > 100 µM | > 100 µM | > 100 µM | 71.9 µM | 70% | 26% | 45% | 49% | 32% | –
8 | O=c1c(C(=S)Nc2ccccc2)coc2ccccc12 | 95.8 µM | 53% | 72.6 µM | > 100 µM | 86.4 µM | 60.6 µM | 52.8 µM | 79% | 71% | 63% | 58% | 32% | –
9 | O=c1c(C2N=C(c3ccccc3)SS2)coc2cc(Cl)ccc12 (stereo not given) | 95.1 µM | 53% | 76.7 µM | > 100 µM | 10.5 µM | 38.4 µM | 57.5 µM | 76% | 57% | 81% | 91% | 31% | –
10 | O=c1[nH]cc(F)c(=O)[nH]1 [FLUOROURACIL] | – | – | 21 µM | – | – | – | – | – | – | – | – | – | inhibition of growth at 20 µM [19]: 20%; inhibition of growth at 20 µM [20]: 26%; inhibition of growth at 20 µM [21]: 12%
11 | Cc1ccc2occ(C3N=C(c4ccccc4)SS3)c(=O)c2c1 (stereo not given) | 70.7 µM | 53% | > 100 µM | > 100 µM | 93.7 µM | > 100 µM | 66.5 µM | 67% | 32% | 40% | 54% | 43% | –
12 | O=c1c(C2N=C(c3ccccc3)SS2)coc2cc(Cl)c(Cl)cc12 (stereo not given) | 58 µM | 77% | > 100 µM | 98 µM | 65.2 µM | 60 µM | 95 µM | 52% | 50% | 70% | 68% | 51% | –
13 | O=c1c(C2N=C(c3ccccc3)SS2)coc2ccccc12 (stereo not given) | 16.5 µM | 82% | > 100 µM | > 100 µM | > 100 µM | > 100 µM | > 100 µM | 42% | 18% | 23% | 11% | 48% | –
14 | CC(=O)O[C@H]1C(=O)[C@@]2(C)[C@H]([C@H](OC(=O)c3ccccc3)[C@]3(O)C[C@H](OC(=O)[C@H](O)[C@@H](NC(=O)c4ccccc4)c4ccccc4)C(C)=C1C3(C)C)[C@]1(OC(C)=O)CO[C@@H]1C[C@@H]2O [PACLITAXEL] | – | – | – | – | 2.7 µM | – | 2.7 µM | – | – | – | – | – | inhibition of growth at 10 µM [22]: 45%; inhibition of growth at 10 µM [23]: 67%; inhibition of growth at 10 µM [24]: 55%
15 | O=c1c(C2N=C(c3ccccc3)SS2)coc2ccc(F)cc12 (stereo not given) | 14.6 µM | 75% | > 100 µM | 98.6 µM | > 100 µM | > 100 µM | 91.1 µM | 55% | 37% | 32% | 27% | 51% | –
